Values joined by “and” are separate entries in the source; they are usually repeats but may differ in a detail not shown here. Equal entries are not always repeated.
Columns and labels:
[1] = test system: Canis familiaris; experiment: Hemodynamic effect in sinoaortic- deafferented hypertensive dog measured as mean arterial BP after 0 min of 5 mg/kg dose; format: functional, Canis lupus familiaris
[2] = test system: Rattus norvegicus; experiment: (§1) Oral hypotensive activity in spontaneously hypertensive rats by using tail-cuff method measured as change in systolic BP at the dose of 5 mg/kg po.; format: functional, Blood
In short: (§2)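 Okamoto-Aoki spontaneously hypertensive rats. Compound suspended in distilled water with Tween 80, given po daily, screening dose 50 mg/kg, dose-response at 50, 30, 10 or 3 mg/kg unless stated. Systolic BP by tail-cuff plethysmography on day 1 predose and 2 h, day 3 predose and 2 h, and day 5 predose, 2 and 4 h. Reported as peak decrease on day 3 (or day 5) at 2 h ± SEM. n = 4 in screen, 4–8 per dose.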

[3] = test system: Rattus norvegicus; experiment: Hypotensive activity in renal hypertensive rats by using tail-cuff method measured as post drug BP (day/h) after administration of 10 mg/kg dose po;(day/h=1/2); format: functional, Blood
In short: (§3)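 Renal hypertension made in male Sprague-Dawley rats (Grollman modification). Under pentobarbital (50 mg/kg ip), the right kidney was removed and silk sutures tied around both poles of the left kidney to constrict it. After 3 weeks, rats with systolic BP >150 mmHg were used. Compound given po daily to 4 rats. Systolic BP by tail-cuff plethysmography at the listed day/hour after dosing.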

[4] = test system: Canis familiaris; experiment: Effect of compound at a dose of 10 mg/kg iv, on standard cardiovascular in anesthetized normotensive dogs before administration of norepinephrine.; format: functional, Canis lupus familiaris, Heart
In short: (§4)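 Trachea intubated, artificially respired, bilateral vagotomy. Femoral artery cannulated for BP, femoral vein for drugs. BP and heart rate recorded continuously. Each iv challenge given twice predrug for matched responses and once after test drug. Doses: epinephrine and norepinephrine 0.5 to 1.0 μg/kg; isoproterenol and carbachol 0.25 μg/kg.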

[5] = test system: Canis familiaris; experiment: Effect of compound at a dose of 10 mg/kg iv, on standard cardiovascular in anesthetized normotensive dogs after administration of tyramine.; format: functional, Canis lupus familiaris, Heart; in short: as §4
[6] = test system: Rattus norvegicus; experiment: (§5) Oral hypotensive activity in spontaneously hypertensive rats by using tail-cuff method measured as change in systolic BP at the dose of 50 mg/kg po.; format: functional, Blood
In short: (§6)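 Okamoto-Aoki strain spontaneously hypertensive rats. Compounds were suspended in distilled water with Tween 80 and given orally every day at 50, 30, 10 or 3 mg/kg. Systolic BP was measured by tail-cuff plethysmography on day 1 (predose and 2 h), day 3 (predose and 2 h) and day 5 (predose, 2 and 4 h). The screen used 4 rats; dose-response used 4–8 rats per dose.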

[7] = test system: Rattus norvegicus; experiment: (§7) Oral hypotensive activity in spontaneously hypertensive rats by using tail-cuff method measured as change in systolic BP at the dose of 10 mg/kg po.; format: functional, Blood; in short: as §2
[8] = test system: Rattus norvegicus; experiment: hypotensive activity in renal hypertensive rats by using tail-cuff method measured as post drug BP (day/h) after administration of 10 mg/kg dose po;(day/h=3/0); format: functional, Blood
In short: (§8)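 Renal hypertension (modified Grollman) was made in male Sprague-Dawley rats under pentobarbital sodium 50 mg/kg ip. The right kidney was removed, and silk sutures around both poles of the left kidney constricted the parenchyma. After 3 weeks of stabilization, rats with systolic BP >150 mmHg were used. Compounds were given orally. Systolic BP was measured by tail-cuff predose and at the stated day/h after dosing.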

[9] = test system: Canis familiaris; experiment: Hemodynamic effect in sinoaortic- deafferented hypertensive dog measured as left ventricular pressure after 0 min of 5 mg/kg; format: functional, Canis lupus familiaris, Heart left ventricle
[10] = test system: Rattus norvegicus; experiment: as §7; format: functional, Blood; remark: listed apart in the source
In short: (§9)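 SHR of the Okamoto-Aoki strain, dosed orally every day with compound suspended in distilled water with Tween 80. Systolic pressure was taken by tail-cuff plethysmography on day 1 (predose, 2 h), day 3 (predose, 2 h) and day 5 (predose, 2 and 4 h). Initial BP is the pretreatment systolic pressure, with 4–8 rats per dose in the dose-response screen.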

[11] = test system: Canis familiaris; experiment: Effect of compound at a dose of 10 mg/kg iv, on standard cardiovascular in anesthetized normotensive dogs before administration of carbachol; format: functional, Canis lupus familiaris, Heart; in short: as §4
[12] = test system: Canis familiaris; experiment: Hemodynamic effect in sinoaortic- deafferented hypertensive dog measured as heart rate after 30 min of 5 mg/kg dose; format: functional, Canis lupus familiaris
[13] = test system: Canis familiaris; experiment: Effect of compound at a dose of 10 mg/kg iv, on standard cardiovascular in anesthetized normotensive dogs after administration of norepinephrine.; format: functional, Canis lupus familiaris, Heart; in short: as §4
[14] = test system: Canis familiaris; experiment: Hemodynamic effect in sinoaortic- deafferented hypertensive dog measured as heart rate after 0 min of 5 mg/kg dose; format: functional, Canis lupus familiaris
[15] = test system: Canis familiaris; experiment: Effect of compound at a dose of 10 mg/kg iv, on standard cardiovascular in anesthetized normotensive dogs after administration of isoproterenol.; format: functional, Canis lupus familiaris, Heart; in short: as §4
[16] = test system: Canis familiaris; experiment: Mean arterial BP before administration at a dose of 10 mg/kg iv.; format: functional, Canis lupus familiaris
[17] = test system: Canis familiaris; experiment: Mean Heart rate before administration at a dose of 10 mg/kg iv.; format: functional, Canis lupus familiaris
[18] = test system: Canis familiaris; experiment: Effect of compound at a dose of 10 mg/kg iv, on standard cardiovascular in anesthetized normotensive dogs after administration of epinephrine.; format: functional, Canis lupus familiaris, Heart; in short: as §4
[19] = test system: Rattus norvegicus; experiment: hypotensive activity in renal hypertensive rats by using tail-cuff method measured as post drug BP (day/h) after administration of 10 mg/kg dose po;(day/h=3/2); format: functional, Blood; in short: as §8
[20] = test system: Canis familiaris; experiment: Hemodynamic effect in sinoaortic- deafferented hypertensive dog measured as heart rate after 5 min of 5 mg/kg dose; format: functional, Canis lupus familiaris
[21] = test system: Canis familiaris; experiment: Hemodynamic effect in sinoaortic- deafferented hypertensive dog measured as left ventricular pressure after 5 min of 5 mg/kg; format: functional, Canis lupus familiaris, Heart left ventricle
[22] = test system: Canis familiaris; experiment: Hemodynamic effect in sinoaortic- deafferented hypertensive dog measured as left ventricular pressure after 30 min of 5 mg/kg; format: functional, Canis lupus familiaris, Heart left ventricle
[23] = test system: Canis familiaris; experiment: Hemodynamic effect in sinoaortic- deafferented hypertensive dog measured as mean arterial BP after 60 min of 5 mg/kg dose; format: functional, Canis lupus familiaris
[24] = test system: Rattus norvegicus; experiment: hypotensive activity in renal hypertensive rats by using tail-cuff method measured as post drug BP (day/h) after administration of 10 mg/kg dose po;(day/h=2/2); format: functional, Blood; in short: as §8
[25] = test system: Canis familiaris; experiment: Hemodynamic effect in sinoaortic- deafferented hypertensive dog measured as mean arterial BP after 5 min of 5 mg/kg dose; format: functional, Canis lupus familiaris
[26] = test system: Rattus norvegicus; experiment: as §5; format: functional, Blood; in short: as §2; remark: listed apart in the source
[27] = test system: Canis familiaris; experiment: Effect of compound at a dose of 10 mg/kg iv, on standard cardiovascular in anesthetized normotensive dogs after administration of carbachol; format: functional, Canis lupus familiaris, Heart; in short: as §4
[28] = test system: Canis familiaris; experiment: Hemodynamic effect in sinoaortic- deafferented hypertensive dog measured as mean arterial BP after 30 min of 5 mg/kg dose; format: functional, Canis lupus familiaris
[29] = test system: Rattus norvegicus; experiment: (§10) Oral hypotensive activity in spontaneously hypertensive rats by using tail-cuff method measured as change in systolic BP at the dose of 25 mg/kg po.; format: functional, Blood; in short: as §9
[30] = test system: Rattus norvegicus; experiment: as §1; format: functional, Blood; in short: as §6; remark: listed apart in the source
[31] = test system: Rattus norvegicus; experiment: as §10; format: functional, Blood; in short: as §2; remark: listed apart in the source
[32] = test system: Canis familiaris; experiment: Hemodynamic effect in sinoaortic- deafferented hypertensive dog measured as heart rate after 60 min of 5 mg/kg dose; format: functional, Canis lupus familiaris
[33] = test system: Canis familiaris; experiment: Mean Heart rate after. administration at a dose of 10 mg/kg iv.; format: functional, Canis lupus familiaris
[34] = test system: Rattus norvegicus; experiment: Hypotensive activity in renal hypertensive rats by using tail-cuff method measured as initial BP at the dose of 10 mg/kg po.; format: functional, Blood; in short: as §3
[35] = test system: Canis familiaris; experiment: Hemodynamic effect in sinoaortic- deafferented hypertensive dog measured as left ventricular pressure after 60 min of 5 mg/kg; format: functional, Canis lupus familiaris, Heart left ventricle
[36] = test system: Canis familiaris; experiment: Mean arterial BP after administration at a dose of 10 mg/kg iv.; format: functional, Canis lupus familiaris
[37] = test system: Canis familiaris; experiment: Effect of compound at a dose of 10 mg/kg iv, on standard cardiovascular in anesthetized normotensive dogs before administration of tyramine.; format: functional, Canis lupus familiaris, Heart; in short: as §4
[38] = test system: Canis familiaris; experiment: Effect of compound at a dose of 10 mg/kg iv, on standard cardiovascular in anesthetized normotensive dogs before administration of epinephrine.; format: functional, Canis lupus familiaris, Heart; in short: as §4
[39] = test system: Canis familiaris; experiment: Effect of compound at a dose of 10 mg/kg iv, on standard cardiovascular in anesthetized normotensive dogs before administration of isoproterenol.; format: functional, Canis lupus familiaris, Heart; in short: as §4

`CN1CCC2(CC1)Oc1ccccc1C2n1cccc1` (centres undefined) gave a BP [1] of 175 mmHg, a Delta blood pressure [2] of 30 mmHg and a BP [3] of 196 mmHg. It also gave a BP [4] of 57 mmHg, a BP [5] of 48 mmHg and a BP [6] of 202 mmHg. For the same compound, the Delta blood pressure [7] was 50 mmHg, the BP [8] was 183 mmHg and the dP/dt [9] was 24.2 1/Pmax s. It also gave a BP [10] of 190 mmHg, a BP [11] of -49.2 mmHg and a Rate [12] of 174 beats min-1. It also gave a BP [13] of 58 mmHg, a Rate [14] of 194 beats min-1 and a BP [15] of -30 mmHg. The BP [16] was 117 mmHg, the Rate [17] was 147 beats min-1 and the BP [18] was 67 mmHg. For the same compound, the BP [19] was 97 mmHg, the Rate [20] was 154 beats min-1 and the dP/dt [21] was 26 1/Pmax s. The dP/dt [22] was 26.2 1/Pmax s, the BP [23] was 129 mmHg and the BP [24] was 184 mmHg and 170 mmHg. The BP [25] was 123 mmHg, the Delta blood pressure [26] was 39 mmHg and the BP [27] was -29.7 mmHg. It also gave a BP [28] of 129 mmHg, a BP [29] of 196 mmHg and a BP [30] of 184 mmHg. For the same compound, the Delta blood pressure [31] was 58 mmHg, the Rate [32] was 160 beats min-1 and the Rate [33] was 113 beats min-1. For the same compound, the BP [34] was 206 mmHg, the dP/dt [35] was 23.4 1/Pmax s and the BP [36] was 82.3 mmHg. The BP [37] was 52.5 mmHg, the BP [38] was 53.7 mmHg and the BP [39] was -38 mmHg.

From ChEMBL document CHEMBL1122463, “2,3-dihydro-3-(1-pyrryl)spiro[benzofuran-2,4'-piperidine]s and 2,3-dihydro-3-(1-pyrryl)spiro[benzofuran-2,3'-pyrrolidine]s: novel antihypertensive agents” (1983)
